Source: PubChem (Sanford-Burnham Center for Chemical Genomics)
Compounds with a hit are over-represented: about 1.4% of the library has one in this group of screens.
CXCR6 inh: blocks human CXCR6 beta-arrestin recruitment. O00574. CHO-K1 PathHunter CXCR6 beta-arrestin, luminescence. 360,000 tested, 0.36% active. inhibition, % at 20 µM; in the data active = inhibition above about 34%, passing the limit was not always enough;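 also: antagonist mode with CXCL16 agonist at 10 nM final; 0% = 10 nM CXCL16 with DMSO and 100% = unstimulated wells without agonist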
APJ antag: blocks the human apelin receptor APJ. P35414. CHO-K1 APJ beta-arrestin complementation, luminescence. inhibition, % at 20 µM. 330,000 tested, 0.32% active;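 active = inhibition above about 40% at 20 µM, limit read from the data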;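 also: cells challenged with 10 nM apelin-13 agonist together with compound; plate controls were apelin-13 plus DMSO wells for no effect and DMSO wells lacking apelin-13 for full effect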
APJ agonist: agonists of human APJ apelin receptor; P35414; CHO-K1 APJ PathHunter beta-arrestin, luminescence; 0% DMSO wells, 100% apelin; activation, % at 20 µM; 330,000 tested, 0.11% active;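 active = activation more than six SD over the plate average, tested at 20 µM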;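 also: 0% = DMSO alone and 100% = apelin-13 at 10 nM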
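Assay system: engineered CHO-K1 APJ arrestin reporter cells; Amount: 1000 CHO-K1 reporter cells seeded per well; Dosing: one dose, 20 µM compound, 1% DMSO; Times: compound stimulation 90 min at 25 °C, detection 60 min; Measured by: luminescent beta-gal fragment complementation, chemiluminescent substrate; Read-out: APJ–arrestin association signal; Controls: DMSO vs Apelin-13 10 nM.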
A3G deaminase: blocks human APOBEC3G single-stranded DNA deamination. recombinant A3G, ssDNA deamination FAM/TAMRA fluorescence. inhibition, % at 20 µM. 330,000 tested, 0.28% active;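 active = inhibition of at least 40% at 20 µM, with no more than 30% in the related APOBEC3A deaminase screen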;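 also: plate controls were DMSO wells with A3G for no effect and wells lacking A3G enzyme for full effect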
Target sequence (Q9HC16 whole entry, looked up): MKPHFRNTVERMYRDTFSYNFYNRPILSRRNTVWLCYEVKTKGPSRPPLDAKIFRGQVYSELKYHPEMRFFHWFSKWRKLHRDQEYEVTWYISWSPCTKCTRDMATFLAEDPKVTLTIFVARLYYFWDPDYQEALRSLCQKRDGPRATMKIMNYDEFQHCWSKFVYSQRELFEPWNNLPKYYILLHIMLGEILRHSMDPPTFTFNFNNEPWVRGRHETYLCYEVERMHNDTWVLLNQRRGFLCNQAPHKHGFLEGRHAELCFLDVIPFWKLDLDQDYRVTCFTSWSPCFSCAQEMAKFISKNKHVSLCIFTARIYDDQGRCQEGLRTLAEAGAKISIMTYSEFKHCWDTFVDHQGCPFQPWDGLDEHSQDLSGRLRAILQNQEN
CCR6 antagonist: antagonists of human CCR6 receptor; inhibition, % at 20 µM; CHO-K1 CCR6 PathHunter beta-arrestin, luminescence, CCL20-stimulated; 340,000 tested, 0.49% active; AID 493098; P51684;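 active = compounds whose inhibition of the agonist-driven luminescence signal at 20 µM reaches about 50%, limit read from the data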;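 also: cells stimulated with CCL20 at 14 nM final; plate controls were DMSO with CCL20 for no effect and DMSO without agonist for full effect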
A3A deaminase: blocks human APOBEC3A ssDNA deamination. P31941. recombinant A3A, FAM/TAMRA ssDNA deamination fluorescence. inhibition, % at 20 µM. 330,000 tested, 0.41% active;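 active = at least 40% inhibition at 20 µM here, with at most 30% in a related deaminase screen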;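 also: plate controls were A3A with DMSO for no effect and wells lacking A3A enzyme for full effect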
Target sequence (P31941 whole entry, looked up): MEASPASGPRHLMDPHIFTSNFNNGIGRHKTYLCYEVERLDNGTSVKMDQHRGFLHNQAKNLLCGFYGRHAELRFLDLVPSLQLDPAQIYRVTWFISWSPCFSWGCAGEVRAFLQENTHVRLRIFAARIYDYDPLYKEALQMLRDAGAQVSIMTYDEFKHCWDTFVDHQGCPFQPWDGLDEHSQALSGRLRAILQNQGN
CXCR6 confirm: CXCR6 antagonism confirmation, single concentration | inhibition, % at 20 µM | shares compounds with CXCR6 inh | 700 tested, 65% active | CHO-K1 CXCR6 PathHunter beta-arrestin, luminescence;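 active = mean inhibition over four retests above 40%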;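 also: receptor stimulated with 10 nM CXCL16 agonist; beta-galactosidase fragment complementation upon beta-arrestin recruitment to receptor; plate controls were CXCL16 plus DMSO for no effect and DMSO without CXCL16 for full effect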
* marks the source's active call; other numbers are inactive results; . = no result shown.

SMILES	CXCR6 inh	APJ antag	APJ agonist	A3G deaminase	CCR6 antagonist	A3A deaminase	CXCR6 confirm
O=C1C=CC(=O)N1c1ccc2c(c1)C(NC(=O)C(F)(F)F)c1ccccc1-2 (stereo unspecified)	79*	.	.	.	108*	.	32
C=CCSC1=N/C(=C\c2cc(OCC)c(OC(C)=O)c([N+](=O)[O-])c2)C(=O)S1	46*	25	-7	1	53*	8	54*
COc1cc(N2C(=O)C=CC2=O)ccc1N1C(=O)C=CC1=O	106*	.	.	.	107*	.	47*
COc1ccc(/C=C2\SC(=S)N(CC3CCCO3)C2=O)cc1 (stereo unspecified)	-1	-26	-5	-3	17	2	.
C=CC[C@@H](CC(=O)N(CCO)Cc1ccccc1)C(=O)N[C@@H](COC(=O)[C@@H](CC=C)Cc1ccc(F)cc1)Cc1ccccc1	42*	5	-5	-1	28	-1	23
CCNC(=O)c1nc[nH]c1C(=O)NCC	59*	-11	-5	-5	25	-1	-1
COc1ccc(/C=C(\NC(=O)c2ccccc2)C(=O)NCc2ccco2)cc1OC	10	22	-4	-11	5	-5	.
O=C(NNc1ccc(C(F)(F)F)cc1[N+](=O)[O-])c1ccc(NS(=O)(=O)c2ccc(F)cc2)cc1	48*	.	.	.	58*	.	39
S=c1[nH]nc(-c2n[nH]c3c2CCC3)n1/N=C/C=C/c1ccco1	-4	-3	6	51	7	59	.
N#CCCN(Cc1ccccc1)C(=O)Nc1ccc(F)cc1	-16	6	-4	4	2	1	.
Cc1cc(C(=O)NNc2ccc(Cl)cc2)no1	8	24	-6	-5	18	0	.
COc1ccc(NC(=O)N(C)C[C@H]2Oc3ccc(NC(=O)CCN4CCOCC4)cc3C(=O)N([C@@H](C)CO)C[C@H]2C)cc1	-6	7	-1	-6	-5	-6	.
C=CCc1c(C)nc2c(-c3ccccc3)cnn2c1N1CCOCC1	0	.	.	.	12	.	.
CCNC(=O)C1(C)CCCN(C(=O)c2cc(C)nn2C(C)(C)C)C1 (stereo unspecified)	-1	.	.	.	.	.	.
CCc1nnc(NS(=O)(=O)c2ccc(Nc3ccc([N+](=O)[O-])c4nonc34)cc2)s1	48*	65*	-9	-2	73*	2	42*
CCOC(=O)N1CCN(S(=O)(=O)c2cccc3ccc(C)nc23)CC1	84*	0	1	-3	-3	1	15
O=C(COC(=O)C1CCN(S(=O)(=O)c2cccs2)CC1)c1cc2ccccc2o1	34*	37	-12	2	74*	2	42*
CN(CC(=O)Nc1c(Cl)cccc1Cl)C(=O)c1ccc2ccccc2n1	-7	17	-4	-13	10	-2	.
O=C(NCc1ccc2c(c1)OCO2)c1nc(S(=O)(=O)Cc2ccccc2F)ncc1Cl	70*	18	6	0	49	5	62*
CC(=O)Nc1cc(-c2ccc(C(=O)N3CCOCC3)cc2)cn2c(-c3cccc(C(C)=O)c3)cnc12	-6	.	.	.	.	.	.
CCOc1ccc(N(CC(=O)Nc2ccccc2C(=O)N2CCOCC2)S(=O)(=O)c2ccc(F)cc2)cc1	70*	3	-4	-4	3	0	-5
FC(F)(F)c1cnc(NNC(=S)Nc2ccccc2)c(Cl)c1	73*	.	.	.	.	.	74*
O=C1/C(=C\c2ccco2)SC(=S)N1C1CCS(=O)(=O)C1 (stereo unspecified)	-10	22	-5	20	-6	35	.
Cc1ccc(NC(=O)c2cccc(NC(=O)CC3SC(N4CCCCC4)=NC3=O)c2)nc1 (stereo unspecified)	6	3	1	-1	0	-1	.
Cc1ccc(C(=O)NNC(=S)NC(=O)c2ccccc2)cc1	36*	12	-5	-3	.	0	44*
SMILES	CXCR6 inh	APJ antag	APJ agonist	A3G deaminase	CCR6 antagonist	A3A deaminase	CXCR6 confirm
COc1ccccc1-c1noc(CCC(=O)Nc2cccc(C)c2)n1	62*	9	-4	-6	21	17	-5
Cc1ccc(C(C)C)cc1OCC(=O)N1CCN(C(=O)c2ccco2)CC1	-13	-57	4	-7	8	-1	.
CCOC(=O)c1cccc(C2=CC(=O)C[C@H](c3ccc(Cl)cc3)C2)c1	16	-5	-2	-11	17	0	.
COc1nc(-c2ccccc2)cc(-c2ccc(OC)c(OC)c2)n1	1	-17	0	-1	-18	1	.
COc1cccc(-c2nnc(NC(=O)c3ccc(Cl)s3)o2)c1	55*	20	-4	-6	.	-3	46*
CN=C1NN=C(c2cc(C)n(-c3ccc(Cl)cc3)c2C)CS1	-11	5	-3	0	4	0	.
N#C/C(=N/Nc1ccc([N+](=O)[O-])cc1)C(=N)N1CCCCC1	24	.	.	.	37	.	.
COc1ccc(CNC(=O)c2nc(S(=O)(=O)Cc3ccccc3)ncc2Cl)cc1	50*	8	13	-1	45	-1	52*
CCOc1cc(Br)c(Br)c(C=Nc2ccc(NC(C)=O)cc2)c1O	42*	31	-5	1	19	7	70*
CCC(C)C(CO)NCCCn1cnc2c(OC)ncnc21 (stereo unspecified)	43*	.	.	.	.	.	9
CC(C)CC1C(=O)N(Cc2cn(CC3CCCCC3)nn2)CCS(=O)(=O)N1Cc1ccc(-c2ccc(Cl)c(Cl)c2)cc1 (stereo unspecified)	104*	.	.	.	.	.	15
C=CCCC(=O)N1CCCC(Cc2cccc(Cl)c2)(C(=O)OCC)C1 (stereo unspecified)	4	-21	-3	8	9	-5	.
O=C(C(=O)N1CCCCCC1)c1c[nH]c2ccccc12	0	-7	-4	-4	9	-4	.
Nc1cc(=O)[nH]c(SCC(=O)Nc2ccc(Cl)c(Cl)c2)n1	43*	-3	-4	-5	3	-2	5
CN(CC(=O)Nc1ccc(F)cc1)C(=O)COC(=O)CN1C(=O)NC2(CCCC2)C1=O	46*	8	1	-7	3	-3	17
CSc1ccc(CN2CCC2(C)C(=O)NCc2cccs2)cc1 (stereo unspecified)	1	.	.	.	.	.	.
